Test results as given in ChEMBL document CHEMBL3627597, “Synthesis of Fluorine-Containing Phosphodiesterase 10A (PDE10A) Inhibitors and the In Vivo Evaluation of F-18 Labeled PDE10A PET Tracers in Rodent and Nonhuman Primate” (J Med Chem, 2015).

How the values were obtained:
[1] = target: cAMP and cAMP-inhibited cGMP 3',5'-cyclic phosphodiesterase 10A (Homo sapiens, UniProt Q9Y233); experiment: Inhibition of recombinant human PDE10A assessed as reduction of [3H]-cAMP hydrolysis preincubated for 5 mins followed by [3H]-cAMP addition measured after 20 mins by scintillation proximity assay
cAMP and cAMP-inhibited cGMP 3',5'-cyclic phosphodiesterase 10A, sequence (Q9Y233 whole entry): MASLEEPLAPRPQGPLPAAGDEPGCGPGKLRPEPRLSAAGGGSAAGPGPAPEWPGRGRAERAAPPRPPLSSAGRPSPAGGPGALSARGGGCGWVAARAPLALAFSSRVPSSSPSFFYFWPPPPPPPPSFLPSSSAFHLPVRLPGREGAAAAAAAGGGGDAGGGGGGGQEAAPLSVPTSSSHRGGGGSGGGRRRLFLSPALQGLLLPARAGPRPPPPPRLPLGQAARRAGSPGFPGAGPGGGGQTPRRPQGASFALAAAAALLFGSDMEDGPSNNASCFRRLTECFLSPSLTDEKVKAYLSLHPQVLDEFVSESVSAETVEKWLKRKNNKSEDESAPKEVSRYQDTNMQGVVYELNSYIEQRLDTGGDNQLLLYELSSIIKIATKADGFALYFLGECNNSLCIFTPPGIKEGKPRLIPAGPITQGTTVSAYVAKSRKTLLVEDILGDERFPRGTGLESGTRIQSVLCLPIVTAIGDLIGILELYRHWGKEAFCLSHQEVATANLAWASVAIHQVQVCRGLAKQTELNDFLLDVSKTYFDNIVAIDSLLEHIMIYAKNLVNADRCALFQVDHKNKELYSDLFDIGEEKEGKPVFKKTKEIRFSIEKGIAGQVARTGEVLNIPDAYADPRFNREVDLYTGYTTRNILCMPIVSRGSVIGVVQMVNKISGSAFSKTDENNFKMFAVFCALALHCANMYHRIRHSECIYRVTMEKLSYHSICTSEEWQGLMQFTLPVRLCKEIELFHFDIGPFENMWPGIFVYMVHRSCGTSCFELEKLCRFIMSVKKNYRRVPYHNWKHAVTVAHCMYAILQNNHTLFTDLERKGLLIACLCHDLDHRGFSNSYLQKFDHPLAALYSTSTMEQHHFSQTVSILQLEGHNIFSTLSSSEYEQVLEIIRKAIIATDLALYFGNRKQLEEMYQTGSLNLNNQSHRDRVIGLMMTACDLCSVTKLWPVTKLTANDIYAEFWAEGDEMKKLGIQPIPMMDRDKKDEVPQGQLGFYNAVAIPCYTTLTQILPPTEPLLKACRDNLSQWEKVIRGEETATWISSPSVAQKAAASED
Method in brief: (§1)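 Recombinant human PDE with [3H]cAMP scintillation proximity assay. Enzyme used at a level within the linear range. Inhibitor (DMSO serial dilutions) plus enzyme held 5 min on ice, then [3H]cAMP added at 1/3 Km (1.48 kBq/mL), 20 min on ice (~30% turnover). Stopped with yttrium silicate SPA beads; settled 1.5 h at rt and counted. IC50 from one-site nonlinear fit, at least two independent runs, ± SD.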

[2] = target: cGMP-inhibited 3',5'-cyclic phosphodiesterase 3A (Homo sapiens, UniProt Q14432); experiment: Inhibition of recombinant human PDE3A assessed as reduction of [3H]-cAMP hydrolysis preincubated for 5 mins followed by [3H]-cAMP addition measured after 20 mins by scintillation proximity assay; method in brief: as §1
cGMP-inhibited 3',5'-cyclic phosphodiesterase 3A, sequence (Q14432 whole entry): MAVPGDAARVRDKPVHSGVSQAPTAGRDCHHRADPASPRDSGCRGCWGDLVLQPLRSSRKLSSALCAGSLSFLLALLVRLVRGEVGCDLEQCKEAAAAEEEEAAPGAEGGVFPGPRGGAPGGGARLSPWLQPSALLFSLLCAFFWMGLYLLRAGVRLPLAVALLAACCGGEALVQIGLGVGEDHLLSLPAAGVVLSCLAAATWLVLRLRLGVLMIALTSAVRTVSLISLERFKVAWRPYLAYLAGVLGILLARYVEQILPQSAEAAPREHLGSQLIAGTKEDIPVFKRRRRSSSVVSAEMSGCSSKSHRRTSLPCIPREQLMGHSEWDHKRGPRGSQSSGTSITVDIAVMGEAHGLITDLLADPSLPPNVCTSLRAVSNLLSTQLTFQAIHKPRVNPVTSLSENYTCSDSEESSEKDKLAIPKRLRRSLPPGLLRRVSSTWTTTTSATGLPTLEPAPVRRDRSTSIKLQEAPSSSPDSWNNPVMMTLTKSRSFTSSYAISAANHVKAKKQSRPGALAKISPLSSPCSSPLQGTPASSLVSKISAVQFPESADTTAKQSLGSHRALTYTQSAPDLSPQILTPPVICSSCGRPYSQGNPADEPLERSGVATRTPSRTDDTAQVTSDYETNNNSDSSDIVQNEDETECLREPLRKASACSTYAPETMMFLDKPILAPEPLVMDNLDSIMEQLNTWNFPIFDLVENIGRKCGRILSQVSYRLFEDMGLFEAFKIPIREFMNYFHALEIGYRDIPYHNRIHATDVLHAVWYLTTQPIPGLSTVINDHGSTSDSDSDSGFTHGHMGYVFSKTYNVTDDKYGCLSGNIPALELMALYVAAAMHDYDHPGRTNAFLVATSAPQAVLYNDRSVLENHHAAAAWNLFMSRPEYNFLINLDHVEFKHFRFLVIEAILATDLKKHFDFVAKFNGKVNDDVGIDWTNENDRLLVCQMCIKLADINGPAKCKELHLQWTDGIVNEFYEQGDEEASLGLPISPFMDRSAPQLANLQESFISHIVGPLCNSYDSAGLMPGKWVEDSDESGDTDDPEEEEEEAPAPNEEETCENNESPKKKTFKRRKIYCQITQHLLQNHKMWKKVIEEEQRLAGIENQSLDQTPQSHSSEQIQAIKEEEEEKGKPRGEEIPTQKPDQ

[3] = target: cGMP-inhibited 3',5'-cyclic phosphodiesterase 3B (Homo sapiens, UniProt Q13370); experiment: Inhibition of recombinant human PDE3B assessed as reduction of [3H]-cAMP hydrolysis preincubated for 5 mins followed by [3H]-cAMP addition measured after 20 mins by scintillation proximity assay; method in brief: as §1
cGMP-inhibited 3',5'-cyclic phosphodiesterase 3B, sequence (Q13370 whole entry): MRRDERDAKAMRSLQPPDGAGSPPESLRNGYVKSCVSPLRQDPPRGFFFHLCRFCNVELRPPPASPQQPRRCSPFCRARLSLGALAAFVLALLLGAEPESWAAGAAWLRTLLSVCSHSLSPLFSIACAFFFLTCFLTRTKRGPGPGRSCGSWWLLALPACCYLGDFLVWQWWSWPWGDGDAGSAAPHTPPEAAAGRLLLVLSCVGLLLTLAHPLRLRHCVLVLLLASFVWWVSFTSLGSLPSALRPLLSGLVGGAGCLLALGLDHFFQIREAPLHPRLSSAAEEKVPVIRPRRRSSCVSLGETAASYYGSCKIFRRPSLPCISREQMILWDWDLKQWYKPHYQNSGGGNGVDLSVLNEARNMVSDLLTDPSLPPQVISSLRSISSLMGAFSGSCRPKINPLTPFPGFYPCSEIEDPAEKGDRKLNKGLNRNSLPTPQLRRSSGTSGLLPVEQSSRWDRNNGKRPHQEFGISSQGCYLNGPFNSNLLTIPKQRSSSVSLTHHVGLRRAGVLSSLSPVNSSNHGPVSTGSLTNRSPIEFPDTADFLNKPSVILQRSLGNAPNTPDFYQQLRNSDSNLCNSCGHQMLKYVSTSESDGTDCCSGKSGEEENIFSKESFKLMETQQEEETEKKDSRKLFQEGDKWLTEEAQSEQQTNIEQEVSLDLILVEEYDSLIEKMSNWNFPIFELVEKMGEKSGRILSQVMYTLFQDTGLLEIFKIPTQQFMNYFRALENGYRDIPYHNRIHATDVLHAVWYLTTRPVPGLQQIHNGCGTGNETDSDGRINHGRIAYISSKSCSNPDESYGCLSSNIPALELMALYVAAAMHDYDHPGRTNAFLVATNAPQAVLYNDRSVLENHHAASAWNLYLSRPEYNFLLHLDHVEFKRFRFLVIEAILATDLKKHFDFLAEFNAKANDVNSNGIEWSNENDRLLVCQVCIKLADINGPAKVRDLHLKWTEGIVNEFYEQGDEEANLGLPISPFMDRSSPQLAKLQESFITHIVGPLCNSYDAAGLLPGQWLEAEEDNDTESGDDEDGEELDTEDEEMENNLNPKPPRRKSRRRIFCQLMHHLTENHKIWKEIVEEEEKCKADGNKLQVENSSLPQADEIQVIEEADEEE

[4] = target: 3',5'-cyclic-AMP phosphodiesterase 4A (Homo sapiens, UniProt P27815); experiment: Inhibition of recombinant human PDE4A assessed as reduction of [3H]-cAMP hydrolysis preincubated for 5 mins followed by [3H]-cAMP addition measured after 20 mins by scintillation proximity assay; method in brief: as §1
3',5'-cyclic-AMP phosphodiesterase 4A, sequence (P27815 whole entry): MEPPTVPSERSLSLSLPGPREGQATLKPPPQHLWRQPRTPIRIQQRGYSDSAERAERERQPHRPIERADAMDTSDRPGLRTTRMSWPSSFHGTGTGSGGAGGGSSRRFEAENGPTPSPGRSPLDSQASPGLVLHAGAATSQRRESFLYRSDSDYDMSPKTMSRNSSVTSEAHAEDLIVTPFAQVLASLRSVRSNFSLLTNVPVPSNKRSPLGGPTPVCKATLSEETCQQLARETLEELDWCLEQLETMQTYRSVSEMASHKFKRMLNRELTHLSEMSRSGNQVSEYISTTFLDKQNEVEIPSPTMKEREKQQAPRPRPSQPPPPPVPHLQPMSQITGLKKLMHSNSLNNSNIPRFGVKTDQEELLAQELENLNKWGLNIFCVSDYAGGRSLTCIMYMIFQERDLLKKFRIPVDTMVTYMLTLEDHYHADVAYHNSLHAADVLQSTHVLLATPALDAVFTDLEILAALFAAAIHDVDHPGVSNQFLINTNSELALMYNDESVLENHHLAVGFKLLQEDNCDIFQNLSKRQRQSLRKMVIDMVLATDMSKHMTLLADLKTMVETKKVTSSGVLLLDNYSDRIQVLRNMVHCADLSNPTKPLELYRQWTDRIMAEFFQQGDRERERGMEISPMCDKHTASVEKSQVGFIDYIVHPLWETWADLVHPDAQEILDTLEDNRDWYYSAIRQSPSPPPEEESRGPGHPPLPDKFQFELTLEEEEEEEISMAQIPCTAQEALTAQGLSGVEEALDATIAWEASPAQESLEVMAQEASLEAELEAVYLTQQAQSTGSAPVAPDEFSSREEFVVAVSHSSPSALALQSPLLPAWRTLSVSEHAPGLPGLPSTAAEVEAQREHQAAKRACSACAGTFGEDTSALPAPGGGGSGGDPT

[5] = target: 3',5'-cyclic-AMP phosphodiesterase 4B (Homo sapiens, UniProt Q07343); experiment: Inhibition of recombinant human PDE4B assessed as reduction of [3H]-cAMP hydrolysis preincubated for 5 mins followed by [3H]-cAMP addition measured after 20 mins by scintillation proximity assay; method in brief: as §1
3',5'-cyclic-AMP phosphodiesterase 4B, sequence (Q07343 whole entry): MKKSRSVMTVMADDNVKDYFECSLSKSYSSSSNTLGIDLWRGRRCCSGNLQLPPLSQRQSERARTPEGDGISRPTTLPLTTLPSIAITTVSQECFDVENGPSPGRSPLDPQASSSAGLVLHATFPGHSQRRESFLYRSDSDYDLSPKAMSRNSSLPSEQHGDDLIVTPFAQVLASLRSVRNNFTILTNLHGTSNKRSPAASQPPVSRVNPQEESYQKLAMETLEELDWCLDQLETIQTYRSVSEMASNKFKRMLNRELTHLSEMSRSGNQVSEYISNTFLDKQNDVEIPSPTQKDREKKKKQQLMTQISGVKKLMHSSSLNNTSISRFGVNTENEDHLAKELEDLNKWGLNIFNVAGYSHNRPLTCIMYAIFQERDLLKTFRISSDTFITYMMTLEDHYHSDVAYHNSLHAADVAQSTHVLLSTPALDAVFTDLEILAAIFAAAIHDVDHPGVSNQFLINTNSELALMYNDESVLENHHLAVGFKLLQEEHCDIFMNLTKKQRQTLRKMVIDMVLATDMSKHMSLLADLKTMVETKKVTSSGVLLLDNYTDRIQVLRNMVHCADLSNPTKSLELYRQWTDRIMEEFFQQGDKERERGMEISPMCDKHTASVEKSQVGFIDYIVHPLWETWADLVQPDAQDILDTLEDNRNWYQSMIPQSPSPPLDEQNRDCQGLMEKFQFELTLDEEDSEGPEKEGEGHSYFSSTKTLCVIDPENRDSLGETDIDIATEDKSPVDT

Homo sapiens [6] = species: Homo sapiens; experiment: Selectivity ratio of IC50 for recombinant human PDE3A to IC50 for recombinant human PDE10A
Homo sapiens [7] = species: Homo sapiens; experiment: Selectivity ratio of IC50 for recombinant human PDE3B to IC50 for recombinant human PDE10A
Homo sapiens [8] = species: Homo sapiens; experiment: Selectivity ratio of IC50 for recombinant human PDE4A to IC50 for recombinant human PDE10A
Homo sapiens [9] = species: Homo sapiens; experiment: Selectivity ratio of IC50 for recombinant human PDE4B to IC50 for recombinant human PDE10A

| IC50 [1] [µM] | IC50 [2] [µM] | IC50 [3] [µM] | IC50 [4] [µM] | IC50 [5] [µM] | Ratio IC50 (Homo sapiens [6]) | Ratio IC50 (Homo sapiens [7]) | Ratio IC50 (Homo sapiens [8]) | Ratio IC50 (Homo sapiens [9]) | SMILES |
| --- | --- | --- | --- | --- | --- | --- | --- | --- | --- |
| 0.00307 | 4.51 | 3.56 | 1.57 | 18.3 | > 210 | > 210 | > 210 | > 210 | Cn1cc(-c2ccncc2)c(-c2ccc(OCc3cc(-n4cc(CCF)nn4)c4ccccc4n3)cc2)n1 |
| 0.00036 | 66.4 | 50.1 | 12.3 | 11.6 | > 210 | > 210 | > 210 | > 210 | Cn1ncc(-c2ccncc2)c1-c1ccc(OCc2cc(OCCOCCF)c3ccccc3n2)cc1 |
| 0.0018 | 21.9 | 19.1 | 0.46 | 0.38 | > 210 | > 210 | > 210 | > 210 | Cn1cc(-c2ccncc2)c(-c2ccc(OCc3cc(CCCF)c4ccccc4n3)cc2)n1 |
| 0.00026 | 25.9 | 19.9 | 1.76 | 1.04 | > 210 | > 210 | > 210 | > 210 | Cn1cc(-c2ccncc2)c(-c2ccc(OCc3nc4ccccc4cc3OCCF)cc2)n1 |
| 0.00065 | 4.07 | 4.55 | 2.22 | 1.77 | > 210 | > 210 | > 210 | > 210 | Cn1cc(-c2ccncc2)c(-c2ccc(OCc3cc(COCCF)c4ccccc4n3)cc2)n1 |
| 0.00052 | 3.74 | 3.48 | 5.97 | 4.8 | > 210 | > 210 | > 210 | > 210 | Cn1cc(-c2ccncc2)c(-c2ccc(OCc3cc(NCCF)c4ccccc4n3)cc2)n1 |
| 0.00032 | 29.5 | 7.76 | 1.01 | 1.77 | > 210 | > 210 | > 210 | > 210 | Cn1cc(-c2ccncc2)c(-c2ccc(OCc3cc(OCCF)c4ccccc4n3)cc2)n1 |
| 0.00029 | 38.5 | 23.9 | 2.33 | 2.55 | > 210 | > 210 | > 210 | > 210 | Cn1cc(-c2ccncc2)c(-c2ccc(OCc3ccc4cc(F)ccc4n3)cc2)n1 |
| 0.00024 | 116 | 61.9 | 1.57 | 1.58 | > 210 | > 210 | > 210 | > 210 | Cn1cc(-c2ccncc2)c(-c2ccc(OCc3cc(OCCOCCOCCF)c4ccccc4n3)cc2)n1 |
| 0.0335 | – | – | – | – | > 210 | > 210 | > 210 | > 210 | Cn1cc(-c2ccncc2)c(-c2ccc(OCc3ccc4cc(OCCF)ccc4n3)cc2)n1 |
| 0.00112 | 306 | > 1000 | 4.77 | 4.24 | > 210 | > 210 | > 210 | > 210 | Cn1ncc(-c2ccncc2)c1-c1ccc(OCc2cc(COCCF)c3ccccc3n2)cc1 |
| 0.00071 | 199 | 103 | 8.35 | 6.42 | > 210 | > 210 | > 210 | > 210 | Cn1cc(-c2ccncc2)c(-c2ccc(OCc3cc(F)c4ccccc4n3)cc2)n1 |
| 0.00498 | 0.81 | 16.2 | 1.86 | 0.9 | > 210 | > 210 | > 210 | > 210 | Cn1ncc(-c2ccncc2)c1-c1ccc(OCc2cc(-n3cc(CCF)nn3)c3ccccc3n2)cc1 |
| 0.00068 | 7.71 | 5.68 | 4.09 | 3.8 | > 210 | > 210 | > 210 | > 210 | Cn1cc(-c2ccncc2)c(-c2ccc(OCc3cc(CF)c4ccccc4n3)cc2)n1 |
| 0.00116 | 3.77 | 5.61 | 3.72 | 1.02 | > 210 | > 210 | > 210 | > 210 | Cn1ncc(-c2ccncc2)c1-c1ccc(OCc2cc(OCCF)c3ccccc3n2)cc1 |
| 0.00027 | 22.9 | 16.2 | 1.44 | 0.9 | > 210 | > 210 | > 210 | > 210 | Cn1cc(-c2ccncc2)c(-c2ccc(OCc3cc(OCCOCCF)c4ccccc4n3)cc2)n1 |
| 0.00033 | 144 | 29.6 | 9.89 | 10.3 | > 210 | > 210 | > 210 | > 210 | Cn1cc(-c2ccncc2)c(-c2ccc(OCc3cc(OCCOCCOCCOCCF)c4ccccc4n3)cc2)n1 |
| 0.0003 | 58.7 | 28.1 | 15 | 1.73 | > 210 | > 210 | > 210 | > 210 | Cn1ncc(-c2ccncc2)c1-c1ccc(OCc2cc(OCCOCCOCCOCCF)c3ccccc3n2)cc1 |
| 0.00037 | 78.8 | 38.3 | 12.4 | 1.59 | > 210 | > 210 | > 210 | > 210 | Cn1ncc(-c2ccncc2)c1-c1ccc(OCc2cc(NCCF)c3ccccc3n2)cc1 |
| 0.00076 | 111 | 151 | 9.73 | 0.76 | > 210 | > 210 | > 210 | > 210 | Cn1ncc(-c2ccncc2)c1-c1ccc(OCc2ccc3cc(F)ccc3n2)cc1 |
| 0.00047 | 62.2 | 51.8 | 8.36 | 7.31 | > 210 | > 210 | > 210 | > 210 | Cn1ncc(-c2ccncc2)c1-c1ccc(OCc2cc(OCCOCCOCCF)c3ccccc3n2)cc1 |
| > 0.076 | – | – | – | – | > 210 | > 210 | > 210 | > 210 | Cn1cc(-c2ccncc2)c(-c2ccc(OCc3ccc4cc(CF)ccc4n3)cc2)n1 |
